The record followed here is ChEMBL document CHEMBL1926627, “Synthesis and evaluation of novel modified γ-lactam prostanoids as EP4 subtype-selective agonists” (Bioorg Med Chem, 2012).

What is called Ki is the dissociation constant of the complex between target and ligand, obtained from inhibition or displacement. As usually defined, the EC50 is the midpoint of the concentration-response curve.

Chain of Prostaglandin E2 receptor EP4 subtype (Mus musculus, UniProt P32240) (P32240 whole entry): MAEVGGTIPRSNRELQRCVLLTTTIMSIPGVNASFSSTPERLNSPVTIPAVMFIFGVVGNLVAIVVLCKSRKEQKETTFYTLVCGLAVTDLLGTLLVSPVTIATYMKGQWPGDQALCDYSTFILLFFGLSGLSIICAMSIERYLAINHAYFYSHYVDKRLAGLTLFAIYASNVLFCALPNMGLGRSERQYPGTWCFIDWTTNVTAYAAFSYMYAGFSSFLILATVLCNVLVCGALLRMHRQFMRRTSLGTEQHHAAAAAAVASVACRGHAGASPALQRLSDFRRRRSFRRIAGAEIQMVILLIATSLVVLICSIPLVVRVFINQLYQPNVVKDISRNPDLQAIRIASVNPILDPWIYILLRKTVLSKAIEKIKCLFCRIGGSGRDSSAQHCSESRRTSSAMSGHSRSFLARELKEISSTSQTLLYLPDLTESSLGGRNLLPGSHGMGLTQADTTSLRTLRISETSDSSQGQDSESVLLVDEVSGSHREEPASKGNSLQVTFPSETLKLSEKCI
Chain of Prostaglandin E2 receptor EP4 subtype (Rattus norvegicus, UniProt P43114) (P43114 whole entry): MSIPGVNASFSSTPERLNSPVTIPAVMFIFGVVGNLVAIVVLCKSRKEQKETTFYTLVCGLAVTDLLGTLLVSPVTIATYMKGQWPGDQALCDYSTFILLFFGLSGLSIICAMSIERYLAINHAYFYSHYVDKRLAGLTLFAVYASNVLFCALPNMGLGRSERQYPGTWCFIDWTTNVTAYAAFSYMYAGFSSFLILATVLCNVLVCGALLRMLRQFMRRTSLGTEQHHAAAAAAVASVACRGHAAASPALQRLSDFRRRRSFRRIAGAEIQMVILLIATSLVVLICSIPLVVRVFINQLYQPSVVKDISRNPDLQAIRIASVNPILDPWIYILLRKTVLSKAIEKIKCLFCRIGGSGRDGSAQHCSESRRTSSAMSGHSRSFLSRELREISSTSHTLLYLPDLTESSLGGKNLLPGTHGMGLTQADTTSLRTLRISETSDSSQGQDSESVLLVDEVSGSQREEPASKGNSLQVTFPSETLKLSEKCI

In one test the target is T1, Prostaglandin E2 receptor EP3 subtype (Mus musculus, UniProt P30557).
T1 sequence (P30557 whole entry): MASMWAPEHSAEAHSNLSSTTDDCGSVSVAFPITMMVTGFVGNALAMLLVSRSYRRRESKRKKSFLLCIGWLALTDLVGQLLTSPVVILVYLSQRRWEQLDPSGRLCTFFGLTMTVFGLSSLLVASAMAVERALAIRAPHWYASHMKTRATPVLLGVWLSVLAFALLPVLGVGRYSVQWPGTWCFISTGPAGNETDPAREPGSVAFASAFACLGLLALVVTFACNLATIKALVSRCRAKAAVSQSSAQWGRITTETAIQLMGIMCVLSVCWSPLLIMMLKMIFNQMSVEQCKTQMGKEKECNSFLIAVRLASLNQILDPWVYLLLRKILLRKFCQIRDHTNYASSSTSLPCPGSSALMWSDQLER
As to the kind of experiment: Displacement of [3H]-PGE2 from mouse EP3 receptor expressed in CHO cells after 60 mins by liquid scintillation counter. Type of test: cell-based. The method, boiled down: (§1)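 Membranes from CHO cells stably expressing mouse EP1–4, incubated with 2.5 nM [³H]PGE₂ and test compound at various concentrations in 10 mM KH₂PO₄–KOH, 1 mM EDTA, 10 mM MgCl₂, 0.1 mM NaCl, pH 6.0. Incubated 25 °C, 60 min (EP1: 20 min). Filtration on GF/B, ice-cold buffer wash, scintillation counting. Nonspecific binding with excess unlabeled PGE₂. IC50 from regression curve; Ki = IC50/(1+[L]/Kd).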
For orientation: Loss of bound radioactivity is the signal in a displacement assay; it reports binding, not function.
`COCc1cccc(C[C@H](O)/C=C/[C@H]2CCC(=O)N2CCSCCCC(=O)O)c1` registered a Ki greater than 10000 nM.
Molecule `COCc1cccc(C[C@H](O)/C=C/[C@H]2CCC(=O)[C@@H]2CCSCCCC(=O)O)c1` yielded a Ki of 190 nM.
The molecule `O=C(O)CCCSCCN1C(=O)OC[C@@H]1/C=C/[C@@H](O)Cc1ccccc1` came in with a Ki of 6400 nM.
On to `CCc1cccc(C[C@H](O)/C=C/[C@H]2COC(=O)N2CCSCCCC(=O)O)c1`, for which the affinity, expressed as Ki, was 2700 nM.
As to `CCCc1cccc(C[C@H](O)/C=C/[C@H]2COC(=O)N2CCSCCCC(=O)O)c1`, the Ki turned out to be 1900 nM.
On the same count and under the same terms, with `O=C(O)CCCSCCN1C(=O)OC[C@@H]1/C=C/[C@@H](O)Cc1cccc(F)c1` the figure was 4000 nM.

The target of another test is Prostaglandin E2 receptor EP2 subtype (Mus musculus, UniProt Q62053). As to the kind of experiment: Displacement of [3H]-PGE2 from mouse EP2 receptor expressed in CHO cells after 60 mins by liquid scintillation counter. In kind it is cell-based. The method, boiled down: as §1
Chain of Prostaglandin E2 receptor EP2 subtype (Q62053 whole entry): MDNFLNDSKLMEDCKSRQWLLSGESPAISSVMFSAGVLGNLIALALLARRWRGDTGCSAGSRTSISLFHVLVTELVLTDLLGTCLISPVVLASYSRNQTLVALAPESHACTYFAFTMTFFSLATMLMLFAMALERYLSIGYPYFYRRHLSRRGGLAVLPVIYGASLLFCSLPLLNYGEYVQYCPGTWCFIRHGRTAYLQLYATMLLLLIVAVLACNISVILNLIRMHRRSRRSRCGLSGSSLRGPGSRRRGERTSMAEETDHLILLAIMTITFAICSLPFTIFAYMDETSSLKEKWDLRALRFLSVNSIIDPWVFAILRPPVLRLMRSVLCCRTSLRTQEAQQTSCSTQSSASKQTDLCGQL
Take `COCc1cccc(C[C@H](O)/C=C/[C@H]2CCC(=O)N2CCSCCCC(=O)O)c1`: affinity was put at a Ki of 8500 nM.
The same measure, in the same setting: with `COCc1cccc(C[C@H](O)/C=C/[C@H]2CCC(=O)[C@@H]2CCSCCCC(=O)O)c1` the figure was 470 nM; with `O=C(O)CCCSCCN1C(=O)OC[C@@H]1/C=C/[C@@H](O)Cc1ccccc1`, greater than 10000 nM; with `CCc1cccc(C[C@H](O)/C=C/[C@H]2COC(=O)N2CCSCCCC(=O)O)c1`, greater than 10000 nM.
`CCCc1cccc(C[C@H](O)/C=C/[C@H]2COC(=O)N2CCSCCCC(=O)O)c1` returned a Ki greater than 10000 nM.
As for `O=C(O)CCCSCCN1C(=O)OC[C@@H]1/C=C/[C@@H](O)Cc1cccc(F)c1`, the Ki is greater than 10000 nM.

The target in a further test is T2, Prostaglandin E2 receptor EP1 subtype (Mus musculus, UniProt P35375).
T2 sequence (P35375 whole entry): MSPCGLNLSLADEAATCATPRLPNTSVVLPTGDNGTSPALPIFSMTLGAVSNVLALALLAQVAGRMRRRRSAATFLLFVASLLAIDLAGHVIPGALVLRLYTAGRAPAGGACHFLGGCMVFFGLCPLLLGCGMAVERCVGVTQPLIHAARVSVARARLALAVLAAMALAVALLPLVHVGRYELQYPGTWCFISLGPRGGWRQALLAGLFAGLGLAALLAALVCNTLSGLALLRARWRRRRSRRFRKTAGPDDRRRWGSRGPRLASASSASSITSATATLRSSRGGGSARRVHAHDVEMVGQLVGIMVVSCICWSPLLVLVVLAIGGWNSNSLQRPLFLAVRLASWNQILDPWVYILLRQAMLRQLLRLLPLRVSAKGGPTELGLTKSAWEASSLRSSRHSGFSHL
The test can be described thus: Displacement of [3H]-PGE2 from mouse EP1 receptor expressed in CHO cells after 20 mins by liquid scintillation counter. Type of test: cell-based. The method, boiled down: as §1
With `COCc1cccc(C[C@H](O)/C=C/[C@H]2CCC(=O)N2CCSCCCC(=O)O)c1`, the Ki is greater than 10000 nM.
As for `COCc1cccc(C[C@H](O)/C=C/[C@H]2CCC(=O)[C@@H]2CCSCCCC(=O)O)c1`, the Ki was greater than 10000 nM.
Molecule `O=C(O)CCCSCCN1C(=O)OC[C@@H]1/C=C/[C@@H](O)Cc1ccccc1` had a Ki greater than 10000 nM.
On to `CCc1cccc(C[C@H](O)/C=C/[C@H]2COC(=O)N2CCSCCCC(=O)O)c1`, for which the Ki was determined as 2400 nM.
Molecule `CCCc1cccc(C[C@H](O)/C=C/[C@H]2COC(=O)N2CCSCCCC(=O)O)c1` showed an inhibition constant (Ki) greater than 10000 nM.
On the same count and under the same terms, with `O=C(O)CCCSCCN1C(=O)OC[C@@H]1/C=C/[C@@H](O)Cc1cccc(F)c1` the figure was 1200 nM.

In a further test the target is Prostaglandin E2 receptor EP4 subtype (Mus musculus, UniProt P32240). The test can be described thus: Displacement of [3H]-PGE2 from mouse EP4 receptor expressed in CHO cells after 60 mins by liquid scintillation counter. In kind it is cell-based. The method, boiled down:
as §1
Turning to `COCc1cccc(C[C@H](O)/C=C/[C@H]2CCC(=O)N2CCSCCCC(=O)O)c1`, the Ki was found to be 8 nM. That is a single-digit nanomolar value.
In turn, `COCc1cccc(C[C@H](O)/C=C/[C@H]2CCC(=O)[C@@H]2CCSCCCC(=O)O)c1` came in with an inhibitory constant (Ki) of 2.4 nM.
In the case of `O=C(O)CCCSCCN1C(=O)OC[C@@H]1/C=C/[C@@H](O)Cc1ccccc1`, the Ki worked out at 4.2 nM.
Same read-out and setting: the value for `CCc1cccc(C[C@H](O)/C=C/[C@H]2COC(=O)N2CCSCCCC(=O)O)c1` was 7.9 nM; that for `CCCc1cccc(C[C@H](O)/C=C/[C@H]2COC(=O)N2CCSCCCC(=O)O)c1` was 2.4 nM.
For the molecule `O=C(O)CCCSCCN1C(=O)OC[C@@H]1/C=C/[C@@H](O)Cc1cccc(F)c1`, affinity was put at a Ki of 20 nM.

Another test has as its target Prostaglandin E2 receptor EP4 subtype (Rattus norvegicus, UniProt P43114). The test can be described thus: Agonist activity at rat EP4 receptor expressed in CHO cells assessed as cAMP production after 10 mins by radioimmunoassay. In kind it is functional, cell-based. The essentials:
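CHO cells expressing rat EP4 seeded at 1×10^5 cells/well and grown 2 days. Washed with MEM, then 10 min at 37 °C in MEM with 2 µM diclofenac. Preincubated 10 min at 37 °C in assay medium with 1% BSA. Test compound added, 10 min at 37 °C. Stopped with ice-cold 10% trichloroacetic acid. cAMP measured by radioimmunoassay.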
A general note: cAMP levels reflect the balance of adenylyl cyclase and phosphodiesterase activity.
With `COCc1cccc(C[C@H](O)/C=C/[C@H]2CCC(=O)N2CCSCCCC(=O)O)c1`, the EC50 came to 1.3 nM.
As to `COCc1cccc(C[C@H](O)/C=C/[C@H]2CCC(=O)[C@@H]2CCSCCCC(=O)O)c1`, the EC50 was 1.1 nM.
On to `O=C(O)CCCSCCN1C(=O)OC[C@@H]1/C=C/[C@@H](O)Cc1ccccc1`, for which the EC50 turned out to be 36 nM.
Turning to `CCc1cccc(C[C@H](O)/C=C/[C@H]2COC(=O)N2CCSCCCC(=O)O)c1`, the EC50 was found to be 18 nM.
As to `CCCc1cccc(C[C@H](O)/C=C/[C@H]2COC(=O)N2CCSCCCC(=O)O)c1`, the EC50 amounted to 93 nM.
On to `O=C(O)CCCSCCN1C(=O)OC[C@@H]1/C=C/[C@@H](O)Cc1cccc(F)c1`, for which the EC50 was determined as 35 nM.
